Measured values published in article PMC9619409 (Journal of Medicinal Chemistry, 2022).
Values after ≈ are worked out from the molar mass of the structure shown. “Also recorded” adds a separate entry of the source.

How the values were obtained:
[1] = tested on: P. aeruginosa PA14; experiment: Antibiotic susceptibility; assay type: cell-based, Pseudomonas aeruginosa
Method in brief: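 PA14 from LB agar (37 °C overnight) dispersed in MHB II to OD600 0.08–0.13, diluted 1:100 (final 5 × 10⁵ cfu/mL). Serial dilutions in PBS/20% DMSO (1 mM–1.9 μM before dilution) diluted ~1:20 into matrix at −3 h (sealed, 37 °C) or −10 min (room temperature).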

[2] = assay type: in vitro ADME; details: human blood plasma spiked with fresh growth medium, within 3 h
[3] = assay type: in vitro ADME; details: human blood plasma + PA14 culture supernatant, 37 °C, up to 3 h
Method in brief: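 PA14 grown overnight in LB at 37 °C, 180 rpm. Culture centrifuged and supernatant 0.22 μm-filtered, then mixed 1:9 with pooled LiHep human plasma. Test compound (1 mM stock, PBS pH 7.4/20% DMSO) diluted 1:20 into matrix on ice and incubated at 37 °C, 500 rpm. Samples taken at 0, 30, 60, 120 and 180 min, quenched with ice-cold MeCN containing diphenhydramine internal standard, centrifuged, then analysed by HPLC-MS.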

[4] = Cleavage/stability in P. aeruginosa PA14 culture filtrate without plasma; assay type: in vitro ADME, Pseudomonas aeruginosa; details: up to 24 h
[5] = Microsomal stability assay, human; assay type: in vitro ADME; details: human liver microsomes
Method in brief: (§1)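 Mouse or human liver microsomes thawed slowly on ice, then combined with test compound (from a 100 μM solution; final level not given) and 100 mM phosphate buffer. Pre-incubated 5 min at 37 °C in a water bath. Intrinsic clearance reported as μL/min/mg protein.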

[6] = Microsomal stability assay, mouse; assay type: in vitro ADME; details: mouse liver microsomes
Method in brief: as §1

[7] = tested on: A549 cells; details: cytotoxicity versus antimicrobial activity
[8] = tested on: A549 cells; experiment: Cell accumulation assay; assay type: cell-based, human; details: for compound 2 found in cells after lysis (intracellular cleavage of prodrug): A549 cells treated with prodrug
[9] = Matrix 3: 10% P. aeruginosa culture supernatant in PBS, pre-incubation < 10 min

In the case of `O=C(O)c1cn(C2CC2)c2cc(N3CCNCC3)c(F)cc2c1=O` [Compound 1, Ciprofloxacin, reference compound], the MIC ([1]; Pseudomonas aeruginosa, PA14, Matrix 1: PBS, pre-incubation 3 h) is reported as 0.125 to 0.25 µM (≈ 0.0414 to 0.0828 µg/mL).

For `CC(C)C[C@H](NC(=O)CNC(=O)[C@H](C)NC(=O)c1ccc(S[C@@H]2O[C@H](CO)[C@H](O)[C@H](O)[C@H]2O)cc1)C(=O)N[C@@H](C)C(=O)N1CCN(c2cc3c(cc2F)c(=O)c(C(=O)O)cn3C2CC2)CC1` [Compound 24, LecA-targeted ciprofloxacin-prodrug], the “release of antibiotic cargo (stability control)” value (shortened to “release … (stability control)”) [2] was “no significant release of the antibiotic cargo was observed” and the “release of native antibiotic cargo” value [3] was “not fully metabolized to release their native antibiotic cargo; also recorded: not completely processed to release free ciprofloxacin”.

With `CC(C)C[C@H](NC(=O)CNC(=O)[C@H](C)NC(=O)c1ccc(S(=O)(=O)NC[C@H]2O[C@@H](C)[C@@H](O)[C@@H](O)[C@@H]2O)cc1)C(=O)N[C@@H](C)C(=O)N1CCN(c2cc3c(cc2F)c(=O)c(C(=O)O)cn3C2CC2)CC1` [Compound 25, LecB-Targeted Ciprofloxacin-Prodrug] the “release … (stability control)” value [2] was “no significant release of the antibiotic cargo was observed” and the “release of native antibiotic cargo” value [3] was “not fully metabolized to release their native antibiotic cargo; also recorded: not completely processed to release free ciprofloxacin”.

For `CC(C)C[C@H](N)C(=O)N[C@@H](C)C(=O)N[C@H]1CCN(c2cc3c(cc2F)c(=O)c(C(=O)O)cn3C2CC2)C1` [Compound 35, 7-((S)-3-((S)-2-((S)-2-Amino-4-methylpentanamido)propanamido)pyrrolidin-1-yl)-1-cyclopropyl-6-fluoro-4-oxo-1,4-dihydroquinoline-3-carboxylic Acid], the “release of antibiotic cargo from dipeptide conjugate” value [4] was “only slowly released their antibiotic cargo”.

In the case of `CC(C)C[C@H](NC(=O)CNC(=O)[C@H](C)NC(=O)c1ccc(S[C@@H]2O[C@H](CO)[C@H](O)[C@H](O)[C@H]2O)cc1)C(=O)N[C@@H](C)C(=O)N[C@H]1CCN(c2cc3c(cc2F)c(=O)c(C(=O)O)cn3C2CC2)C1` [Compound 36, LecA-Targeted Aminopyrrolidine-fluoroquinolone Prodrug], the “release … (stability control)” value [2] is reported as “no significant release of the antibiotic cargo was observed”, the half-life at 1 h, 100 µM [5] is reported as 1.55 h and the microsomal CLint at 1 h, 1 µM [5] is reported as 15 µL/min/mg. The “release of native antibiotic cargo” value [3] was “efficiently released”, the MIC ([1]; Matrix 3: 10% P. aeruginosa culture supernatant in PBS, pre-incubation 3 h) was 0.195 to 3.13 µM and the MIC [1, 9] was 0.78 to 3.13 µM. The half-life at 1 h, 100 µM [6] was 1.67 h, the microsomal CLint at 1 h, 100 µM [6] was 14 µL/min/mg and the selectivity index [7] was “greater than 20”. For the same compound, the “fold decreased ability to permeate into human cells versus 2” value ([8]; A549 cells) was “up to 100 fold”, the “compound 2 found in cells after lysis (intracellular cleavage of prodrug)” value [8] was “not detected” and the intracellular concentration ([8]; A549 cells, 10 μg/mL, after 15, 30, and 60 min) was 55 to 130 ng/mL.

In the case of `CC(C)C[C@H](NC(=O)CNC(=O)[C@H](C)NC(=O)c1ccc(S(=O)(=O)NC[C@H]2O[C@@H](C)[C@@H](O)[C@@H](O)[C@@H]2O)cc1)C(=O)N[C@@H](C)C(=O)N[C@H]1CCN(c2cc3c(cc2F)c(=O)c(C(=O)O)cn3C2CC2)C1` [Compound 37, LecB-Targeted Aminopyrrolidine-FQ-Prodrug], the “release … (stability control)” value [2] is reported as “no significant release of the antibiotic cargo was observed”, the half-life at 1 h, 100 µM [5] is reported as 2.97 h and the microsomal CLint at 1 h, 100 µM [5] is reported as 7.8 µL/min/mg. For the same compound, the “release of native antibiotic cargo” value [3] was “efficiently released”, the half-life at 1 h, 100 µM [6] was 3.6 h and the microsomal CLint at 1 h, 1 µM [6] was 6.4 µL/min/mg. For the same compound, the “fold decreased ability to permeate into human cells versus 2” value ([8]; A549 cells) was “up to 100 fold” and the “compound 2 found in cells after lysis (intracellular cleavage of prodrug)” value [8] was “not detected”.

For `CC(C)C[C@H](NC(=O)CNC(=O)[C@H](C)NC(=O)c1ccc(S[C@@H]2O[C@H](CO)[C@H](O)[C@H](O)[C@H]2O)cc1)C(=O)N[C@@H](C)C(=O)NC[C@@H]1CCN(c2cc3c(cc2F)c(=O)c(C(=O)O)cn3C2CC2)C1` [Compound 48, LecA-Targeted Aminomethylpyrrolidine-FQ-Prodrug], the “release … (stability control)” value [2] was “no significant release of the antibiotic cargo was observed” and the “release of native antibiotic cargo” value [3] was “efficiently released”.

With `CC(C)C[C@H](NC(=O)CNC(=O)[C@H](C)NC(=O)c1ccc(S(=O)(=O)NC[C@H]2O[C@@H](C)[C@@H](O)[C@@H](O)[C@@H]2O)cc1)C(=O)N[C@@H](C)C(=O)NC[C@@H]1CCN(c2cc3c(cc2F)c(=O)c(C(=O)O)cn3C2CC2)C1` [Compound 49, LecB-Targeted Aminomethylpyrrolidine-FQ-Prodrug] the “release … (stability control)” value [2] was “no significant release of the antibiotic cargo was observed”, the “release of native antibiotic cargo” value [3] was “efficiently released” and the MIC [1, 9] was 3.13 to 6.25 µM.

In the case of “Leu-Ala-Ciprofloxacin Conjugate [Compound 19]”, the “release of antibiotic cargo from dipeptide conjugate” value [4] is reported as “only slowly released their antibiotic cargo”.
